What was measured:
[1] = test system: HCT-116; experiment: Antiproliferative activity against human HCT-116 cells after 10 days; type: functional, cell-based; details: HCT-116, 240 h
Summary of the method: (§1)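 10-day 2D proliferation screen of a broad cancer cell panel (about 240 lines, Eurofins Oncopanel). All lines were mycoplasma negative and STR verified. Compounds were dosed up to a top concentration of 10 μM or 25 μM, depending on the inhibitor. Anti-proliferative IC50 values are the average of three biological replicates.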

[2] = test system: SW684; experiment: Antiproliferative activity against human SW684 cells after 10 days; type: functional, cell-based; details: SW684, 240 h
[3] = test system: SNU-423; experiment: Antiproliferative activity against human SNU-423 cells after 10 days; type: functional, cell-based; details: SNU-423, 240 h
[4] = Antiproliferative activity against human RKOAS451 cells after 10 days; type: functional, cell-based; details: RKOAS451, 240 h
Summary of the method: (§2)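 Broad cancer cell line panel (Eurofins Oncopanel, about 240 lines; mycoplasma negative, STR verified) grown in 2D culture and exposed to compound in a 10-day proliferation assay. The top concentration was 10 μM for the SMYD2 inhibitor series and 25 μM for the SMYD3 inhibitor. The proliferative IC50 is taken from concentration-response data, each value the mean of three biological replicates.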

[5] = test system: LNCaP; experiment: Antiproliferative activity against human LNCaP cells after 10 days; type: functional, cell-based; details: 240 h; summary of the method: as §2
[6] = test system: SK-MEL-1; experiment: Antiproliferative activity against human SK-MEL-1 cells after 10 days; type: functional, cell-based; details: SK-MEL-1, 240 h
[7] = test system: DMS-114; experiment: Antiproliferative activity against human DMS-114 cells after 10 days; type: functional, cell-based; details: DMS-114, 240 h; summary of the method: as §1
[8] = test system: BXPC-3; experiment: Antiproliferative activity against human BXPC-3 cells after 10 days; type: functional, cell-based; details: BXPC-3, 240 h
Summary of the method: (§3)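 Tested as part of a 240-line cancer cell panel (Eurofins Oncopanel); all lines were mycoplasma-negative and STR-verified. Cells were exposed to a compound concentration series in 2D culture for 10 days. The highest concentration was 10 μM or 25 μM, depending on the inhibitor. Antiproliferative IC50 was derived from the mean of three biological replicates.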

[9] = test system: U-87 MG; experiment: Antiproliferative activity against human U-87MG cells after 10 days; type: functional, cell-based, U-87MG ATCC; details: 240 h
[10] = test system: JEG-3; experiment: Antiproliferative activity against human JEG-3 cells after 10 days; type: functional, cell-based; details: JEG-3, 240 h
Summary of the method: (§4)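 Cell lines run in the Eurofins Oncopanel broad cancer panel, all mycoplasma-negative and STR-verified. Cells were exposed to a compound concentration series in a 10-day proliferation assay, and an anti-proliferative IC50 was derived. Values are the mean of three biological replicates.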

[11] = test system: SK-BR-3; experiment: Antiproliferative activity against human SK-BR-3 cells after 10 days; type: functional, cell-based; details: SK-BR-3, 240 h
[12] = test system: NCI-H446; experiment: Antiproliferative activity against human NCI-H446 cells after 10 days; type: functional, cell-based; details: NCI-H446, 240 h; summary of the method: as §2
[13] = test system: RPMI-8226; experiment: Antiproliferative activity against human RPMI-8226 cells after 10 days; type: functional, cell-based; details: RPMI-8226, 240 h
[14] = test system: CAPAN-1; experiment: Antiproliferative activity against human CAPAN-1 cells after 10 days; type: functional, cell-based; details: CAPAN-1, 240 h; summary of the method: as §3
[15] = test system: CHL-1; experiment: Antiproliferative activity against human CHL-1 cells after 10 days; type: functional, cell-based; details: CHL-1, 240 h; summary of the method: as §3
[16] = test system: SW837; experiment: Antiproliferative activity against human SW837 cells after 10 days; type: functional, cell-based; details: SW837, 240 h
[17] = test system: RPMI-7951; experiment: Antiproliferative activity against human RPMI-7951 cells after 10 days; type: functional, cell-based; details: RPMI-7951, 240 h
[18] = test system: BT-549; experiment: Antiproliferative activity against human BT-549 cells after 10 days; type: functional, cell-based; details: BT-549, 240 h; summary of the method: as §3
[19] = test system: SH-4; experiment: Antiproliferative activity against human SH-4 cells after 10 days; type: functional, cell-based; details: SH-4, 240 h
[20] = test system: A101D; experiment: Antiproliferative activity against human A101D cells after 10 days; type: functional, cell-based; details: 240 h; summary of the method: as §3
[21] = test system: BV-173; experiment: Antiproliferative activity against human BV-173 cells after 10 days; type: functional, cell-based; details: BV-173, 240 h; summary of the method: as §3
[22] = test system: DK-MG; experiment: Antiproliferative activity against human DK-MG cells after 10 days; type: functional, cell-based; details: 240 h; summary of the method: as §1
[23] = test system: T-24; experiment: Antiproliferative activity against human T24 cells after 10 days; type: functional, cell-based; details: T-24, 240 h
[24] = test system: MCF7; experiment: Antiproliferative activity against human MCF7 cells after 10 days; type: functional, cell-based; details: MCF7, 240 h; summary of the method: as §2
[25] = Antiproliferative activity against human RKOE6 cells after 10 days; type: functional, cell-based; details: RKOE6, 240 h
Summary of the method: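 Tested in the Eurofins Oncopanel of about 240 cancer cell lines, all mycoplasma-negative and STR-verified. Cells were exposed to compound for 10 days in 2D culture, and a proliferative IC50 was derived from the concentration series. The highest concentration tested was 10 μM in the SMYD2 inhibitor screen and 25 μM in the SMYD3 inhibitor screen. Values are means of three biological replicates.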

[26] = Antiproliferative activity against human BM-1604 cells after 10 days; type: functional, cell-based; details: BM-1604, 240 h; summary of the method: as §3
[27] = test system: CCF-STTG1; experiment: Antiproliferative activity against human CCF-STTG1 cells after 10 days; type: functional, cell-based; details: CCF-STTG1, 240 h; summary of the method: as §4
[28] = test system: MES-SA; experiment: Antiproliferative activity against human MES-SA cells after 10 days; type: functional, cell-based; details: 240 h; summary of the method: as §2
[29] = test system: COLO 320DM; experiment: Antiproliferative activity against human COLO 320DM cells after 10 days; type: functional, cell-based; details: 240 h; summary of the method: as §3
[30] = test system: DB; experiment: Antiproliferative activity against human DB cells after 10 days; type: functional, cell-based; details: 240 h; summary of the method: as §1
[31] = test system: Hs 766; experiment: Antiproliferative activity against human Hs766T cells after 10 days; type: functional, cell-based; details: Hs 766, 240 h; summary of the method: as §1
[32] = test system: CAKI-2; experiment: Antiproliferative activity against human CAKI-2 cells after 10 days; type: functional, cell-based; details: CAKI-2, 240 h; summary of the method: as §3
[33] = test system: A-431; experiment: Antiproliferative activity against human A-431 cells after 10 days; type: functional, cell-based; details: A-431, 240 h; summary of the method: as §3
[34] = test system: AGS; experiment: Antiproliferative activity against human AGS cells after 10 days; type: functional, cell-based; details: 240 h; summary of the method: as §3
[35] = test system: Capan-2; experiment: Antiproliferative activity against human Capan2 cells after 10 days; type: functional, cell-based; details: Capan-2, 240 h; summary of the method: as §1
[36] = test system: 786-0; experiment: Antiproliferative activity against human 786-0 cells after 10 days; type: functional, cell-based; details: 786-0, 240 h; summary of the method: as §3
[37] = test system: HepG2; experiment: Antiproliferative activity against human HepG2 cells after 10 days; type: functional, cell-based; details: HepG2, 240 h; summary of the method: as §1
[38] = test system: 769-P; experiment: Antiproliferative activity against human 769-P cells after 10 days; type: functional, cell-based; details: 240 h; summary of the method: as §3
[39] = test system: CAL-27; experiment: Antiproliferative activity against human CAL-27 cells after 10 days; type: functional, cell-based; details: CAL-27, 240 h; summary of the method: as §3
[40] = test system: U2OS; experiment: Antiproliferative activity against human U2OS cells after 10 days; type: functional, cell-based; details: 240 h
[41] = test system: CAKI-1; experiment: Antiproliferative activity against human CAKI-1 cells after 10 days; type: functional, cell-based; details: CAKI-1, 240 h; summary of the method: as §3
[42] = test system: NCI-H295R; experiment: Antiproliferative activity against human NCI-H295R cells after 10 days; type: functional, cell-based; details: 240 h; summary of the method: as §2
[43] = test system: SCC-25; experiment: Antiproliferative activity against human SCC-25 cells after 10 days; type: functional, cell-based; details: SCC-25, 240 h
[44] = test system: NCI-H69; experiment: Antiproliferative activity against human NCI-H69 cells after 10 days; type: functional, cell-based; details: NCI-H69, 240 h; summary of the method: as §2
[45] = test system: A 172; experiment: Antiproliferative activity against human A-172 cells after 10 days; type: functional, cell-based; details: A 172, 240 h; summary of the method: as §3
[46] = test system: C-33-A; experiment: Antiproliferative activity against human C-33-A cells after 10 days; type: functional, cell-based; details: 240 h; summary of the method: as §3

SMILES: Cc1cn(CCN2CCN(c3ccccc3-c3cc(C#N)cc(C(=O)NCCCN4CCCC4)c3)CC2)c2ccccc12
- IC50 [1]: 2.66 µM
- IC50 [2]: 5.75 µM
- IC50 [3]: 1.11 µM
- IC50 [4]: 1.11 µM
- IC50 [5]: 3.44 µM
- IC50 [6]: 1.9 µM
- IC50 [7]: 2.33 µM
- IC50 [8]: 2.87 µM
- IC50 [9]: 2.85 µM
- IC50 [10]: 1.5 µM
- IC50 [11]: 1.17 µM
- IC50 [12]: 3.16 µM
- IC50 [13]: 1.56 µM
- IC50 [14]: 5.09 µM
- IC50 [15]: 2.57 µM
- IC50 [16]: 3.69 µM
- IC50 [17]: 2.05 µM
- IC50 [18]: 3.29 µM
- IC50 [19]: 1.15 µM
- IC50 [20]: 1.23 µM
- IC50 [21]: 1.33 µM
- IC50 [22]: 6.42 µM
- IC50 [23]: 2.94 µM
- IC50 [24]: 3.11 µM
- IC50 [25]: 1.07 µM
- IC50 [26]: 4.82 µM
- IC50 [27]: 5.82 µM
- IC50 [28]: 2.3 µM
- IC50 [29]: 2.11 µM
- IC50 [30]: 1.17 µM
- IC50 [31]: 2.75 µM
- IC50 [32]: 1.22 µM
- IC50 [33]: 6.35 µM
- IC50 [34]: 1.27 µM
- IC50 [35]: 1.57 µM
- IC50 [36]: 2.1 µM
- IC50 [37]: 2.35 µM
- IC50 [38]: 2.76 µM
- IC50 [39]: 2.52 µM
- IC50 [40]: 1.68 µM
- IC50 [41]: 2.79 µM
- IC50 [42]: 4.84 µM
- IC50 [43]: 2.52 µM
- IC50 [44]: 2.74 µM
- IC50 [45]: 1.96 µM
- IC50 [46]: 3.23 µM

SMILES: O=C(NC1CN(Cc2cnn(Cc3ccccc3)c2)C1)c1cn(C2CC2)nn1
- IC50 [1]: > 10 µM
- IC50 [2]: > 10 µM
- IC50 [3]: > 10 µM
- IC50 [4]: > 10 µM
- IC50 [5]: > 10 µM
- IC50 [6]: > 10 µM
- IC50 [7]: > 10 µM
- IC50 [8]: > 10 µM
- IC50 [9]: > 10 µM
- IC50 [10]: > 10 µM
- IC50 [11]: > 10 µM
- IC50 [12]: > 10 µM
- IC50 [13]: > 10 µM
- IC50 [14]: > 10 µM
- IC50 [15]: > 10 µM
- IC50 [16]: > 10 µM
- IC50 [17]: > 10 µM
- IC50 [18]: > 10 µM
- IC50 [19]: > 10 µM
- IC50 [20]: > 10 µM
- IC50 [21]: > 10 µM
- IC50 [22]: > 10 µM
- IC50 [23]: > 10 µM
- IC50 [24]: > 10 µM
- IC50 [25]: > 10 µM
- IC50 [26]: > 10 µM
- IC50 [27]: > 10 µM
- IC50 [28]: > 10 µM
- IC50 [29]: > 10 µM
- IC50 [30]: 0.663 µM
- IC50 [31]: > 10 µM
- IC50 [32]: > 10 µM
- IC50 [33]: > 10 µM
- IC50 [34]: > 10 µM
- IC50 [35]: > 10 µM
- IC50 [36]: > 10 µM
- IC50 [37]: > 10 µM
- IC50 [38]: > 10 µM
- IC50 [39]: > 10 µM
- IC50 [40]: > 10 µM
- IC50 [41]: > 10 µM
- IC50 [42]: > 10 µM
- IC50 [43]: > 10 µM
- IC50 [44]: > 10 µM
- IC50 [45]: > 10 µM
- IC50 [46]: > 10 µM
